To fix the notation:
B1: tRNA (parent)
chain: GUUCCGUUGGCGUAAUGGUAACGCGUCUCCCUCCUAAGGAGAAGACUGCGGGUUCGAGUCCCGUACGGAACG

Variants at the floor of the assay were thinned out. Some results are limits rather than exact numbers.

The variants in this series derive from B1. Kind of series: yeast fitness relative to wild type (ratio to wild type); higher = fitter; tRNA-Arg(CCU), competitive growth, 37 C, YPD. Summed up:
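Changes in genotype frequencies gave Darwinian fitness relative to wild type. Frequencies were read by 100-nucleotide paired-end sequencing of gene amplicons before and after pooled Saccharomyces cerevisiae strains, carrying tRNA-Arg(CCU) gene variants at the native locus, were competed in YPD at 37°C for 24 hours in six replicates. A genotype was kept only with ≥ 100 starting reads, and estimates < 0.5 were set to 0.5.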
GUUUCGUUGGCGUACUGGUAACGCGUCUCCCUCGUAAGGAGACGACUGCGGGUUCGAGUCCCGUUCGGAACG [C4U A15C C34G A43C A65U]: the yeast fitness was at most 0.5. Turning to GUUUCGUUGGCGUGAUGGUAACGCGUCUCACUCCUAAGGAGAAGACUGCGGGUUCGAGUCCCGUACGGAACG [C4U A14G C30A], the yeast fitness was 0.812.

For the variant GUUGCGUUGGCGUAAUGGUAACGCGUCUCCCUCCUAAGGAGAAGACUGCGGGUCCGAGUCCCGUACGGAACG [C4G U54C], the yeast fitness was determined as 0.886. To GUUGCGUUGGCGUAAUGGUAACGCGUCUCCCUCCUAAGGAGAAGACUGCGGGUACGAGUCCCGUACGGAACG [C4G U54A] belongs 0.572; to GUUGCGUUGGCGUAAUGGUAACGCGUCUCCCUCCUAAGGAGAAGACUGCGGGUGCGAGUCCCGUACGGAACG [C4G U54G], 0.626; to GUUUCGUUGGCGUGAUGGUAACGCGUCUCCCUCGUAAGGAGAAGACUGCCGGUUCCAGUCCCGUACGGAACG [C4U A14G C34G G50C G56C], 0.637.

For the variant GUUUCGUUGGCGUACUGGUAACGCGUCUCCCUCCUAAGGAGAAGACUGCGCGUUCGAGUCCCGUACGGAACG [C4U A15C G51C], the yeast fitness is at most 0.5. On to GUUUCGUUGGCGUACUGGUAACGCGUCUCCCUCCUAAGGAGAAGACUGCGAGUUCGAGUCCCGUACGGAACG [C4U A15C G51A], for which the yeast fitness is at most 0.5. To GUUUCGUUGGCGUCAUGGUAACGCGUCUCCCUCCUAAGGAGAAGACUGCGCGUUCGAGUCCCGUACGGAACG [C4U A14C G51C] belongs at most 0.5; to GUUUCGUUGGCGUACUGGUAACGCGUCUCCCUCCUAAGGAGAAGAAUGCGGGUUCGGGUCACGUACGGACCG [C4U A15C C46A A57G C61A A70C], at most 0.5. In the case of GUUUCGUUGGCGUAAUGGUCACGCGUUUCCCUCCUAAGGCGAAGACUGCGGGUUCGAGUCCCGUACGGAACG [C4U A20C C27U A40C], the yeast fitness came out at 0.605. To GUUUCGUUGGCGUAUUGGUAACGCGUCUCCCUCCUAAGGAGAAGACUGCGGGUUCGAGUCCCGCGCGGAACG [C4U A15U U64C A65G] belongs at most 0.5; to GUUUCGUUGGCGUAGUGGUAACGCGUCUCCCUCCUAAGGAGAAGACUGCGGGUUCGAGUGCCGUACGGAACG [C4U A15G C60G], 0.537. For GUUUCGUUGGCGUACUAAUAACGCGUCUCCCUCCUCAGGAGAAGACUGCGGGUUUGAGUCCCGUAAGGAACG [C4U A15C G17A G18A A36C C55U C66A], the yeast fitness is at most 0.5. To GUUUCGUUGGCGUUAUGGUAACGCGUCUCCCUCCUAAGGAGGAGAUUGCGGGUUCGAGUCCCGUACGGAACG [C4U A14U A42G C46U] belongs at most 0.5; to GUUUCGUUGGCGUAAUGGUCAUGCGUCUCCCUCCUAAGGAGAAGACAGCGGGUUCGAGUCCUGUACGGAACG [C4U A20C C22U U47A C62U], 0.753; to GUUGCGUUGGCGUAAUGGUAACGCGUCUCCCUCCUAAGGAGAAGACUGCGGGAUCGAGUCCCGUACGGAACG [C4G U53A], 0.594. Turning to GUUUCGUUGGCGUAAUGGUCACGCGUCUCCCUCGUGAGGAGAAGACUGCGGGUUCGAGUCCCGUACGGAACG [C4U A20C C34G A36G], the yeast fitness came out at 0.606. To GUUUCGUUGGCGUACUGGUAACGCGUCUCCCUCCUAAGGAGAAGACUGCGGGUUCGAGUCCCGUACCGAACG [C4U A15C G67C] belongs 0.54; to GUUUCGUUGGCGUCAUGGUAACGCGUCUCCCUCCUAAGGAGAAGACUGCGGGUUCGAGUCCCGUACGGAACG [C4U A14C], 0.749. To GUUUCGUUGGCGUCAUGGUAACGCGUCUCCCUCCUAAGGAGAAGACUGCGGGUUCGAGAUCCGUACGGAACG [C4U A14C U59A C60U] belongs at most 0.5. Turning to GUUUCGUUGGCGUAAUGGUCACGCGUCUUCCUCCUAAGGAGAAGACUGCGGGUUCGAGUCCCGUACGGAACG [C4U A20C C29U], the yeast fitness stood at 0.715. To GUUUCGUUGGCGUCAUGGUAACGCGUCUCCCUCCUAAGGAGAAGACUGCGGGUUCGAGUCCCGUACGCAACG [C4U A14C G68C] belongs at most 0.5; to GUUUCGUUGGCGUAAUGGUCACGCGUCUCCCUCCUAAGGUGAAGACUGCGGGUUGGAGUCCCGUACGGAACG [C4U A20C A40U C55G], 0.578; to GUUGCGUUGGCGUAAUGGUAACGCGUCUCCCUCCCAAGAAGAAGACUGCGGGUUCGAGUCCAGUACGGAACG [C4G U35C G39A C62A], 0.511.

GUUUCGUUGGCGUAGUGGUAAUGCGUCUCCCUCCUAAGGAGAAGACUGCGGGUUCGAGUCCCGUACGGUACG [C4U A15G C22U A69U]: the yeast fitness is at most 0.5. To GUUUCGUUGGCGUGAUGGUAACGCGUCUCGCUCCUUAGGAGAAGACUGCGGGUUCGAGUCCCGUACGGAACG [C4U A14G C30G A36U] belongs at most 0.5; to GUUUCGUUGGCGUGAUGGUAACGCGUCUCCCUCCUGAGGAGAAGACUGCGGGUUCGAGUGACGUACGGAACG [C4U A14G A36G C60G C61A], at most 0.5. To GUUUCGUUGGCGUCAUGGUAAAGCGUCUCCCUCCUAAGGAGAAGACUGCGGGUCGGAGUCCCGUACGGAACG [C4U A14C C22A U54C C55G] belongs at most 0.5. To GUUUCGUUGGCGUACUGGUAACGCGUCUCCCUCCUAGGGGGAAGACUGCGGGUUCGAGUCCCGUACGUAACG [C4U A15C A37G A40G G68U] belongs at most 0.5; to GUUUCGUUGGCGUUAUGGUAACGCGUCUCCCUCCUAAGGAGAUGACUGCGGGUUCGAGUCCCGUACGAAACG [C4U A14U A43U G68A], at most 0.5. Take GUUUCGUUGGCGUAUUGGUAACGCGUCUCCCUCCUAAGGAGCAGACAGCGGGUUCGAGUCCCGUGCGGAACG [C4U A15U A42C U47A A65G]: the yeast fitness is at most 0.5.

On to GUUGCGUUGGCGUAAUGGUAACGCGUCUCCCUCCUAAGGAGAAGACAGCGGGUUCGAGUCCCGUACGGAACG [C4G U47A], for which the yeast fitness worked out at 0.854. GUUGCGUUGGCGUAAUGGUAACGCGUCUCCCUCCUAAGGAGAAGACCGCGGGUUCGAGUCCCGUACGGAACG [C4G U47C]: the yeast fitness was determined as 0.865. With GUUUCGUUGGCGUAAUGGUCACGCGUCUCCCUCCUAAGGAGAAGACUGCGGGUUCGAGUCCCGUACGGAACG [C4U A20C], the yeast fitness was 1.03. Take GUUUCGUUGGCGUUAUGGUAACGCGUCUCCCUCCUAAGAAGAAGACUGGGGGUUCGAGUCCCGUACGGAACG [C4U A14U G39A C49G]: the yeast fitness is at most 0.5. In the case of GUUUCGUUGGCGUCAUGGUAACGCGUCUUCCUCCUAAGGAGAAGACUGCGGGUUCGAGUCCCGUGCGGAACG [C4U A14C C29U A65G], the yeast fitness came to 0.765.

Source of the values: the RNAGym collection of RNA variant scans (doi:10.1126/science.aae0568).
